From PubChem
SKKanGAS inh = S. pyogenes SKKanGAS growth inhibitors in kanamycin, primary screen, streptokinase expression inhibitor project, SKKanGAS strain, BacTiter-Glo luminescence; actives 1.3% (n = 300,000); 6 h; inhibition, % at 7.5 µM;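 active = mean replicate score, as percent of positive control median, at least 50; inconclusive = mean below 50 but one replicate at or above 50; inactive = mean and every replicate below 50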;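 also: strain carries kanamycin resistance gene driven by streptokinase promoter and grows in 40 µg/ml kanamycin; loss of luminescence reflects streptokinase promoter inhibition or plain growth inhibition; 0% = median of DMSO wells and 100% = positive control at its reference dose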
CSC inhib = cancer stem cell viability inhibitors, primary screen, luminescence; cancer stem cell-like cells viability; inhibition, % at 7.5 µM; actives 1.1% (n = 300,000); AID 2717, 2010; in the data active = inhibition above about 75%; inconclusive = no clear call, values can overlap the other calls; tested in HMLE shEcad cells
T cruzi repl = inhibitors of intracellular T. cruzi growth, primary screen, luminescence, NIH3T3 host cells. T. cruzi beta-gal in NIH3T3, 90 h. inhibition, % (no concentration beside the values). actives 1.4% (n = 300,000);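 active = mean inhibition across valid replicates above about 55%, limit read from the data; inconclusive = mean below that limit but half or more replicates reach it; inactive = mean below it, under half of replicates reach it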;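 also: signal also drops with host cell toxicity which is not excluded here; 0% = plate median of DMSO wells and 100% = zero luminescence signal; higher percent means less beta-gal luminescence so fewer parasites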
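System: NIH/3T3 fibroblasts plus reporter T. cruzi. Medium: DMEM plus 2% FBS. Probe or stimulus: 5000 reporter trypomastigotes per well. Compound: single 50 nL compound addition per well in DMSO. Incubation: co-culture of at least 90 h after 3 h attachment. Detection: GalScreen β-gal luminescence, detergent lysis, 60 min. Evaluation: parasite load inhibition, %.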
Mdm2-MdmX inh = inhibitors of human Mdm2-MdmX association, primary screen, cell-based, luminescence, split luciferase, SaOS-2, uHTS | Protein Mdm4 (Homo sapiens) + E3 ubiquitin-protein ligase Mdm2 (Homo sapiens), … | SaOS-2 split-luciferase Mdm2/MdmX complementation | inhibition, % at 8 µM | actives 3% (n = 330,000) | AID 485346, 2010;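 active = inhibition of at least 50% at 8 µM in the primary screen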
aSyn UTR inh = MLPCN primary screen, SNCA 5' untranslated region | alpha-synuclein 5'UTR reporter, inhibitor activity | inhibition, % (tested at 7.5 µM) | actives 0.82% (n = 300,000); in the data active = inhibition above about 60%; inconclusive = no clear call, values can overlap the other calls;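 also: H4 neuroglioblastoma cells stably carrying SNCA 5'UTR luciferase fusion; 0% = DMSO wells and 100% = positive control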
Mdm2 MdmX conf = Mdm2-MdmX complex disruptors, retested hits, confirmation, luminescence, single concentration | shares compounds with Mdm2-MdmX inh | Mdm2-MdmX binding, luminescent assay | inhibition, % at 8 µM | actives 55% (n = 10,000); in the data active = inhibition above about 40%
FLuc counter = full-length luciferase signal inhibition, confirmation, counter-screen for Mdm2/MdmX interaction inhibitor project, cell-based, single concentration, SaOS-2; shares compounds with Mdm2-MdmX inh; SaOS-2 full-length luciferase counterscreen, luminescence; inhibition, % at 8 µM; actives 77% (n = 6,200);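 active = mean inhibition at 8 µM reaching about 37%, which flags the compound as non-specific, limit read from the data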;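 also: p53-null SaOS-2 cells with luciferase driven by a doxycycline-inducible promoter; compound on cells about two nights before reading with doxycycline added after day one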
An asterisk follows results filed as active; ? = inconclusive; · = not tested or not shown; + = active, no number. This is a sample that favours compounds with a hit; in the whole collection about 5.4% have one here.

SMILES	SKKanGAS inh	CSC inhib	T cruzi repl	Mdm2-MdmX inh	aSyn UTR inh	Mdm2 MdmX conf	FLuc counter
CCn1c(CN2CCOCC2)nnc1SCC(=O)Nc1cccc(C)c1	1.2	-6.5	-0.9	1.2	-5.5	·	·
COc1ccccc1NC(=O)Nc1nc(CC(=O)NCc2ccc(F)cc2)cs1	5.5	-6.5	-17.4	9.6	5.1	·	·
N=c1n(CCCOc2ccccc2Cl)c2ccccc2n1CC(N)=O	0.6	-4.7	-16.2	64.7*	15.1	42.5*	62.7*
COc1cccc(/C=C2/Sc3ccc(C(=O)NCCN4CCCC4)cc3NC2=O)c1	-6.2	31.1	20.4	58.1*	8.1	9.8	·
Cc1c(Nc2cc(Cl)c3nonc3c2[N+](=O)[O-])c(=O)n(-c2ccccc2)n1C	·	·	·	99.3*	·	98.2*	57.1*
Nc1ccc(-c2nc3ccc(N)cc3[nH]2)cc1	-4.4	9.7	-12.2	-13.5	-62.0	·	·
Cc1ccc(C(=O)OCC(=O)NNC(=O)c2cccs2)c(O)c1	-15.4	0.4	-14.0	3.3	-6.6	·	·
CCOc1ccc(Nc2nnc(SCc3nc4ccccc4c(=O)[nH]3)s2)cc1	-10.9	14.2	-4.3	62.9*	10.4	22.6	·
CCOC(=O)c1[nH]c(C)c(C(=O)N2CCN(c3ccccc3)CC2)c1C	-13.1	-11.6	2.4	-18.6	4.1	·	·
O=C(CSC(=S)N1CCOCC1)Nc1nc(-c2ccccc2)c(-c2ccccc2)o1	41.5	-14.3	-9.4	22.4	4.2	·	·
CC1CN(C(=O)c2ccc(-c3cccc(C(F)(F)F)c3)o2)CC(C)O1 (stereo unspecified)	-8.7	-7.9	14.4	-16.8	11.1	·	·
CCc1cccc(NC(=O)CCS(=O)(=O)c2ccc(Br)cc2)c1	-1.8	-1.4	-5.5	12.4	9.2	·	·
Cc1ccc(NS(=O)(=O)c2c(C)noc2C)cc1	-1.9	-16.0	-1.4	-0.5	-4.4	·	·
CCOc1ccc(CNC(=O)C2CCN(C(=O)N3CC(C)Oc4ccccc43)CC2)cc1 (stereo unspecified)	-2.1	-14.1	3.6	8.7	2.9	·	·
O=C(O)C1CCCN1c1nc(-c2ccc(Cl)c(Cl)c2)cc(C(F)(F)F)n1 (stereo unspecified)	·	-5.3	·	-5.7	·	·	·
COc1ccc(/C=N/NC(=O)C(=O)N2CCCCCC2)cc1O	0.1	-1.4	0.1	6.2	-8.5	·	·
Cc1cnc(NC(=O)CN2CCN(c3ccccn3)CC2)s1	7.9	-5.8	-26.1	67.2*	-0.6	63.3*	63.9*
COc1ccc(CNC(=O)CSc2nc(-c3ccccc3)cc(-c3cccs3)c2C#N)cc1	4.4	1.1	-4.6	63.4*	7.9	-3.9	·
COC(=O)c1ccc(C(=O)NC(=S)Nc2ccc3nc(SC)sc3c2)cc1	0.5	-10.0	-7.6	80.7*	0.3	24.9	·
O=C(NNC(=O)c1ccccc1OCc1ccccc1)c1ccccc1F	2.8	0.9	-6.1	-11.1	-85.1	·	·
COc1ccc(S(=O)(=O)N2CCN(CC(=O)NCCc3cccs3)CC2)cc1	·	-10.5	·	-27.6	·	·	·
Cc1ccc(NC(=O)Cc2cc(C(=O)O)c3ccccc3n2)c(C)c1	27.6	39.6	0.0	81.9*	-0.4	58.8*	40.3*
CCOC(=O)c1cc(NC(=O)c2ccccc2)c(=O)n2c1oc1ccccc12	4.3	-3.7	8.6	56.1*	9.9	7.1	·
C/C(=N/Nc1cc(-c2ccccc2)nc(-c2ccccc2)n1)c1ccc(O)cc1	99.2*	106.3*	51.8	55.6*	-54.7	19.4	·
COc1ccc(C(=O)CN2C(=O)c3ccccc3S2(=O)=O)cc1	5.4	-4.5	-5.3	93.6*	101.3*	95.4*	25.5
SMILES	SKKanGAS inh	CSC inhib	T cruzi repl	Mdm2-MdmX inh	aSyn UTR inh	Mdm2 MdmX conf	FLuc counter
Cc1c(Nc2cc(N3CCOCC3)c3nonc3c2[N+](=O)[O-])c(=O)n(-c2ccccc2)n1C	0.1	12.5	-2.6	·	1.6	·	·
O=C(NCc1ccccc1)C1=C[C@H](c2csc3ccccc23)C[C@H](OCc2ccc(CO)cc2)O1	27.9	14.0	41.9	54.0*	18.2	36.9	59.1*
CC(OC(=O)Cc1ccc(Cl)cc1)C(=O)NC1CCCCC1C (stereo unspecified)	·	·	·	13.1	·	·	·
CCC(C)c1ccc2oc(-c3ccc(NC(=O)Cn4cnc5c(=O)n(C)c(=O)n(C)c54)cc3)nc2c1 (stereo unspecified)	14.2	17.7	32.1	50.4*	-114.5	61.2*	146.9*
O=C(c1ccc(-c2ccccc2)cc1)c1ccccc1C(=O)N1CCOCC1	-0.4	-14.4	-0.1	5.0	-1.6	·	·
c1ccc(Oc2c3ccccc3nc3ccccc23)cc1	-4.0	30.0	-13.1	73.3*	-27.9	4.7	·
CN(C)CC/C=C1\c2ccccc2Sc2ccc(Cl)cc21	1.8	7.6	31.5	42.3	-7.4	·	·
COc1ccc(/C(C)=N/OCC(=O)N=Nc2c(O)[nH]c3ccc(Br)cc23)cc1	17.9	2.0	10.9	52.6*	8.0	-4.7	·
c1ccc(CCNc2nc(-c3ccccn3)nc3ccccc23)cc1	113.3*	43.0	76.4*	92.8*	1.0	88.9*	23.0
COCCNC(=O)c1cc(-c2ccc(-c3ccccc3)cc2)nc2ccccc12	22.1	40.7	10.9	88.3*	-61.2	84.0*	46.0*
COc1ccc(S(=O)(=O)Nc2noc3ccccc23)cc1	4.4	-1.5	-0.4	-34.1	17.0	·	·
C#CCOCCOCCOCCNc1nc(N2CCN(C(=O)CCCCCCCCCCNC(=O)[C@H]([C@@H](C)CC)n3cc(CCCCCN)nn3)CC2)nc(N2CCN(C(=O)CCCCCCCCCCNC(=O)[C@@H]([C@H](C)O)n3cc(C)nn3)CC2)n1	·	109.5*	·	98.0*	·	54.5*	40.4*
CC(=O)N[C@@H](Cc1c[nH]c2ccccc12)C(=O)OCc1cc(C(F)(F)F)cc(C(F)(F)F)c1	·	-5.1	·	19.3	·	·	·
CCN(CC)c1ccc(/C=N/NC(=O)c2cccc(S(=O)(=O)N3CCOCC3)c2)c(O)c1	12.2	109.9*	65.1*	75.4*	128.8*	84.0*	52.9*
CCN(CC)S(=O)(=O)c1cccc(C(=O)N/N=C/c2cccc(O)c2O)c1	10.3	97.6*	3.5	59.5*	65.7*	65.7*	38.6*
CCCCn1c(=N)n(CC(=O)c2ccc(OC)cc2)c2ccccc21	4.0	1.3	32.1	79.1*	-2.3	44.0*	47.7*
COCC(=O)Nc1nc2ccccc2s1	5.4	-4.0	-17.7	-3.1	-52.8	·	·
CCN1CCN(C(CNS(=O)(=O)c2ccc(C)cc2)c2cccnc2)CC1 (stereo unspecified)	?	-5.2	21.8	4.1	-4.6	·	·
Cc1ccc(C(=O)N=c2sccn2C)o1	6.9	-7.0	-3.6	-23.7	-53.2	·	·
CCCCn1c(=N)n(CC(=O)c2ccc(Br)s2)c2ccccc21	4.1	35.7	15.1	96.6*	-13.0	59.4*	52.8*
